# A selection: hits, their analogues and other compounds. The true share with any hit is near 12%.
# Wee1 stabilizer: inhibitors of human Wee1 degradation; P30291; HeLa Luc-Wee1K328M stability, luciferase luminescence; 100% = proteasome inhibitor MG132 effect; reporter increase, % at 5 µM; 220,000 tested, 1.2% active; AID 1321;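 active means activation above the mean of all tested compounds plus 3 SD, set per screening run, cut at about 8.8% in these data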;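 further: cells exposed to compound for 20 h before luminescence read; 0% = DMSO alone and 100% = MG132 at 30 µM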
# Target sequence (P30291 whole entry K328M): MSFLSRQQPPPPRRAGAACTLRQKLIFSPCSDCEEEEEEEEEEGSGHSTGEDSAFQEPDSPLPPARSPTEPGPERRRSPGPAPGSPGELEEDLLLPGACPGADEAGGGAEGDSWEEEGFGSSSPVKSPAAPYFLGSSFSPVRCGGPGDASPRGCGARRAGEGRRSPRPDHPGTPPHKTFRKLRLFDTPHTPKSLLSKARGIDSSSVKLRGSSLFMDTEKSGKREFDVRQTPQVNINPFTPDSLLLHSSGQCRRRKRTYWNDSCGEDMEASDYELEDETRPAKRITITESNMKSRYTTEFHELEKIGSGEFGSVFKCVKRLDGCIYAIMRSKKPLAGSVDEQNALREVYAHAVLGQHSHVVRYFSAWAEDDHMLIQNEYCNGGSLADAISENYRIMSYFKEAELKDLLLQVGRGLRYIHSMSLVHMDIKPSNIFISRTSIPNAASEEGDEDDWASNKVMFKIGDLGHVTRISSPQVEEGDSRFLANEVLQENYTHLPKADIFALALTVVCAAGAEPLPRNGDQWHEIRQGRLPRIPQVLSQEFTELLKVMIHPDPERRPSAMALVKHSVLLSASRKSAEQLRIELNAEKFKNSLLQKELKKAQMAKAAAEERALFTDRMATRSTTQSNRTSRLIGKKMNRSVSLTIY
# Arbovirus inh: blocks arbovirus infection | inhibition, % at 10 µM | arbovirus infection cell-based antiviral screen | 200,000 tested, 0.37% active; in the data active means inhibition above about 30%
# Rad51 HR inh: Rad51 (human) homologous recombination inhibition | 200,000 tested, 0.085% active | inhibition, % at 10 µM | hRad51 DNA strand exchange, fluorescence dequenching | AID 1385 | Q06609;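 active means inhibition above 40% at the single screening dose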;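 further: 0% = DMSO control wells and 100% = blanks with heterologous ssDNA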
#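 System: hRad51 filaments on single-stranded DNA; reagent: Fluorescein- and BHQ1-tagged 47-mer duplex; compound dosing: one concentration, 10 µM final; timing: filaments 15 min 37 °C, then compound 30 min; measured by: fluorescein emission 520 nm, excitation 485 nm; benchmarks: per-plate controls and blanks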
# CHOP inhibitor: blocks CHOP induction under ER stress. CHO-K1 CHOP-promoter luciferase, tunicamycin-induced, 15-18 h. inhibition, % at 10 µM. 220,000 tested, 3.8% active. AID 2732;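 active means compounds that reduced the stress-induced luciferase reporter signal by more than about 70% of percent inhibition, limit read from the data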;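 further: 0% = tunicamycin plus vehicle and 100% = wells without tunicamycin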
# Lmaj promast: inhibitors of Leishmania major promastigote growth; 200,000 tested, 9% active; inhibition, % at 10 µM; Leishmania major promastigotes, resazurin fluorescence viability;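 further: promastigotes grown with compound for 44 hours at 28 °C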
# PKD1 inh: inhibitors of human PKD1 kinase | AID 797 | 200,000 tested, 0.056% active | PKD1 kinase fluorescence polarization assay | Q15139 | inhibition, % (concentration not given with the values)
# * = called active by the depositor; · = no result shown. Unless noted, no stated cut-off is given here; in the data, active means inhibition above about 50%; inactive means the rest.
SMILES,Wee1 stabilizer,Arbovirus inh,Rad51 HR inh,CHOP inhibitor,Lmaj promast,PKD1 inh
CN1CCC(OC(=O)c2cccc(Br)c2)CC1,-0.8,-7.6,1.2,-1.6,93.1*,-2.3
CN(C)c1cc(Cl)c2nonc2c1N,0.1,·,6.5,11.4,·,·
COc1ccc(/C=C/C(O)=C2/C(=O)N(C)C3(C)CC2c2ccccc2O3)cc1 (configuration not stated),5.0,-20.5,-3.6,-66.8,79.9*,12.6
Cc1cc(F)ccc1N1CCC(N2CCN(C(C)C)C(CCO)C2)CC1 (configuration not stated),-1.9,-16.5,·,12.9,98.2*,-4.2
Cc1ccc(NC(=O)c2ccc(S(=O)(=O)NCC3CCCO3)cc2)cc1 (configuration not stated),-1.9,1.0,0.4,22.4,-6.2,1.7
COC(=O)c1ccc(OCCCCN2CC(C)OC(C)C2)cc1 (configuration not stated),-0.7,-6.9,-5.3,5.2,95.6*,-3.7
Cc1nn(C(=O)c2cccs2)c(N)c1-c1ccccc1,4.5,1.7,-1.7,94.6*,-9.0,-5.6
CCCCCc1cc(=O)oc2c(C(CCN3CCCC(C)C3)c3cc(OC)c(OC)c(OC)c3)c(OC)cc(OC)c12 (configuration not stated),·,·,-14.3,93.0*,·,·
COc1ccc(CC2(C)OC(c3ccccc3)=NN2C(C)=O)cc1 (configuration not stated),-2.0,-9.1,0.7,6.2,53.4*,-6.6
CCOC(=O)C1=C(C)N=c2s/c(=C/c3ccccc3)c(=O)n2C1c1ccc(OC)c(OC)c1 (configuration not stated),-3.3,-7.0,·,25.9,27.8,-11.8
O=C(CN1CCN(c2ncc(C(F)(F)F)cc2Cl)CC1)N1CCN(c2ncc(C(F)(F)F)cc2Cl)CC1,-2.4,-25.6,-7.0,49.2,50.3*,6.8
CCCNC(=O)NNC(=O)c1ccc(F)cc1,-0.2,3.7,·,25.0,-4.8,-0.8
CCN(CC)S(=O)(=O)c1ccc(C(=O)Nc2nnc(COC)o2)cc1,1.1,7.9,·,24.3,-7.3,-14.8
CCOC(=O)N1CCC(NC(=O)CCC(=O)N2CCOc3ccc(Cl)cc32)CC1,0.8,-1.7,0.5,18.1,1.1,-5.7
CCSc1nc2ccccc2[nH]1,1.0,5.4,1.2,7.8,10.2,-11.0
Cc1ccc(/C=N/Nc2nc(N3CCCCC3)nc(N3CCCCC3)n2)o1,7.0,2.9,4.4,18.2,41.8,1.7
COc1cccc(/C=C/C(=O)OCC(=O)Nc2ccc(Cl)cn2)c1,5.7,13.3,-5.3,50.3,6.6,-5.5
COc1cccc(CNCCc2c[nH]c3ccccc23)c1OCc1ccc(F)cc1,-1.0,-43.2,-0.1,53.8,100.4*,-1.7
COc1ccc(N2CCN(C(=O)CSc3nnc4n3C(C)(C)Cc3ccccc3-4)CC2)cc1,-0.8,-2.9,0.2,31.0,25.4,3.1
CCC(=O)N(c1ccc(C(=O)O)cc1)c1nc(-c2ccc(OC)cc2)c(C)s1,2.8,17.5,6.4,9.1,-6.7,-7.1
O=C(CSc1ccc2ccccc2c1)Nc1ccc(S(=O)(=O)Nc2nccs2)cc1,-0.5,15.6,-10.4,29.3,54.2*,-11.0
COc1ccc(Oc2ccc(-c3ccn[nH]3)cc2)cc1,-1.1,·,8.1,-19.0,·,·
CCN(CC)S(=O)(=O)c1ccc(C(=O)Nc2cccc(C)c2)cc1,-1.5,-21.0,-4.2,76.9*,10.7,2.7
COc1ccccc1CCc1nnc(CCC(=O)NC(C)Cc2cccs2)o1 (configuration not stated),-1.7,7.8,-3.8,19.5,-6.4,-2.9
CC(C)n1nc(C(=O)OCC(=O)c2c[nH]c3ccccc23)c2ccccc2c1=O,-0.3,3.9,·,80.5*,25.2,2.2
SMILES,Wee1 stabilizer,Arbovirus inh,Rad51 HR inh,CHOP inhibitor,Lmaj promast,PKD1 inh
COc1cccc(/C=N/Nc2ncnc3scc(-c4ccccc4)c23)c1O,1.0,-26.9,·,74.7*,100.0*,-14.2
CCNC(=O)C/C(C)=N/NC(=O)C(=O)Nc1ccc(CC)cc1,-0.7,5.5,-10.7,4.6,-2.1,-2.0
O=C(C1CCCN(S(=O)(=O)Cc2ccccc2)C1)N1CCc2ccccc21 (configuration not stated),-2.7,10.2,14.4,3.5,72.8*,-8.6
CCCCOC(=O)CCN1C(=O)/C(=C2\SC(=S)N(CCC(=O)OCCCC)C2=O)SC1=S,-3.4,-10.2,-3.8,8.2,65.8*,-1.4
CCc1nc2oc3ccccc3c(=O)c2c(=O)n1-c1ccccc1,0.7,5.5,-7.8,-3.4,8.3,-11.2
COc1cc(NS(=O)(=O)c2ccc(Nc3nc(-c4ccccc4)cs3)cc2)nc(OC)n1,0.4,-4.8,·,90.2*,10.7,-3.9
Cc1c(NS(=O)(=O)c2ccc3c(c2)Cc2ccccc2-3)c(=O)n(-c2ccccc2)n1C,-0.6,-12.2,·,23.8,-4.0,-10.9
O=C(Nc1ccccc1N1CCN(c2ccccc2)CC1)C12CC3CC(CC(C3)C1)C2,-1.3,-4.7,-0.5,30.1,97.9*,3.1
Cc1ccccc1C(=O)NC1CCN(CC(=O)Nc2ccc3c(c2)OCCO3)CC1,-1.4,-0.8,3.1,13.2,90.2*,-3.2
CC(C)(C)c1nc2ccccc2c2nnc(SCC(=O)Nc3nccs3)n12,-0.3,-8.4,-3.0,78.0*,2.9,-4.9
CCOC(=O)c1ccc(NC(=O)N2CCN(c3cccc(OC)c3)CC2)cc1,3.7,-8.1,4.8,16.6,18.4,-7.0
CCCCCOC(=O)C1=C(C)Nc2nnnn2C1c1ccccc1Cl (configuration not stated),-1.7,-11.9,-1.3,58.0,26.7,-9.0
Cc1cc(Nc2cccc(Cl)c2)nc(NCc2ccccc2)n1,2.0,2.2,7.7,106.0*,100.4*,11.6
N#Cc1cc2c(nc1Cl)CCCC2,2.0,3.4,8.0,17.6,73.5*,-21.1
CCCCCNc1nc(NCCCO)c(C#N)c2c1CN(C)CC2,-2.1,1.1,-1.4,14.2,42.7,-3.7
CCC(C)(C)NC(=O)C(c1ccccc1)N(Cc1cccs1)C(=O)Cn1nnc2ccccc21 (configuration not stated),-0.3,·,6.0,·,67.7*,-6.2
CC(C)S(=O)(=O)c1cnc(-c2cccnc2)nc1N,-0.2,·,-1.1,-2.2,·,·
CCOC(=O)C1=C(c2ccccc2)NC(SCC(=O)Nc2ccc(C)cc2)=C(C#N)C1c1ccco1 (configuration not stated),-1.7,-16.1,-4.0,94.2*,2.5,-4.7
CCOc1cc(/C=C2/NC(=S)NC2=O)ccc1OCc1ccc([N+](=O)[O-])cc1,0.0,-34.0,-11.8,29.8,-1.8,-0.9
O=C(Nc1ccccc1)NC1CCN(Cc2c(F)cccc2Cl)CC1,-1.9,·,22.8,18.3,·,·
COc1ccc(Cl)cc1N1C(=O)/C(=C\c2sccc2C)N=C1SCC(=O)NC1CC1,-0.8,-9.0,-1.0,4.0,22.8,-5.5
CC(C)Cn1c(=S)[nH]c2cc(Cl)ccc21,-3.2,-10.6,2.4,32.0,1.5,-2.4
Cc1ccc(NC(=O)CNCCCN2CCOCC2)cc1S(=O)(=O)N1CCCCC1,2.0,·,13.1,0.3,·,·
COCCCNCCOc1ccc(C(C)(C)c2ccccc2)cc1,9.7*,7.4,6.5,15.1,99.7*,1.7
Cc1cc(C)nc(NS(=O)(=O)c2ccc(NC(=O)CSc3nc(-c4ccccc4)c(C#N)c(=O)[nH]3)cc2)n1,-3.0,6.6,8.7,-2.6,-6.5,-1.1
CCN(CC)CCCNC1=C(Cl)C(=O)c2ccccc2C1=O,-1.5,-29.4,·,-29.2,99.8*,-0.1
